# Experimental data: ChEMBL document CHEMBL1134791, “2- and 3-substituted 1,4-naphthoquinone derivatives as subversive substrates of trypanothione reductase and lipoamide dehydrogenase from Trypanosoma cruzi: synthesis and correlation between redox cycling activities and in vitro cytotoxicity” (J Med Chem, 2001)
# What was measured:
# [1] = molecular target: Trypanothione reductase (Trypanosoma cruzi) (UniProt P28593); experiment: Rate of NADPH oxidation by TcTR in presence of 100 uM NQ was determined in comparison to intrinsic oxidase activity
# Trypanothione reductase (Trypanosoma cruzi), sequence (P28593 whole entry, looked up): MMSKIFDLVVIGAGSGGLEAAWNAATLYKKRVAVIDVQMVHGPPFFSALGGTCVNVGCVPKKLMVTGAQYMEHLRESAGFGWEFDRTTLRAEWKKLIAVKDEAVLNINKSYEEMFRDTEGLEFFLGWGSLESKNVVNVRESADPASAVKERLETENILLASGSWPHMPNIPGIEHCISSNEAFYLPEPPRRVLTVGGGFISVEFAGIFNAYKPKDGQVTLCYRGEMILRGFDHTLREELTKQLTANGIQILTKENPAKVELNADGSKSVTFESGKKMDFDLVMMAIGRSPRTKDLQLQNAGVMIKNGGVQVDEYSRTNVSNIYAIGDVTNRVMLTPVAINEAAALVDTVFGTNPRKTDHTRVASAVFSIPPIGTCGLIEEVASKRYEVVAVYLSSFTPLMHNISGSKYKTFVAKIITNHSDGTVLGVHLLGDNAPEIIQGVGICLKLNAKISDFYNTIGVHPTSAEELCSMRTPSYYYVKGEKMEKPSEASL
# How it was run: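 Quinone reductase activity of recombinant TcTR measured as NADPH oxidation at 340 nm. Buffer was 20 mM Hepes, 1 mM EDTA, 0.15 M KCl, pH 7.25, with 250 µM NADPH at 25 °C. Rate with naphthoquinone (100 µM for line 8, 25 µM for line 9) divided by intrinsic oxidase rate of enzyme plus NADPH alone. Mean of at least two measurements.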
# [2] = test system: Leishmania donovani; experiment: In vitro antiparasitic activity against Leishmania donovani was tested by sigmoidal regression analysis; type: functional
# How it was run: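 Mouse peritoneal macrophages (female CD1, starch-elicited, harvested 24 h) infected with L. donovani amastigotes (strain MHOM/ET/67/L82, hamster spleen) or T. cruzi Y-strain trypomastigotes (5:1, from MDCK overlay). Infected cells exposed to a 3-fold dilution series in quadruplicate for 5 days (L. donovani) or 3 days (T. cruzi). Giemsa-stained slides scored for % macrophages cleared of amastigotes versus untreated cultures. ED50 by sigmoidal regression.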
# [3] = molecular target: Trypanothione reductase (Trypanosoma cruzi) (UniProt P28593); experiment: The second order rate constant of the TcTR (Trypanosoma cruzi trypanothione reductase) catalyzed […].
# How it was run: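 Recombinant TcTR (0.6 U) in 20 mM Hepes, 1 mM EDTA, 0.15 M KCl, pH 7.25 at 22 °C, with 200 µM NADPH and naphthoquinone at five concentrations (0–100 µM) in 1% DMSO. NADPH oxidation at 340 nm; intrinsic oxidase rate not subtracted. Km and Vmax from nonlinear Michaelis–Menten fit; kcat and kcat/Km calculated.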
# [4] = molecular target: T1, Dihydrolipoyl dehydrogenase, mitochondrial (Sus scrofa) (UniProt P09623); experiment: The second order rate constant of the pig heart LipDH (lipoamide dehydrogenase) catalyzed NADH oxidation.
# T1 sequence (whole entry): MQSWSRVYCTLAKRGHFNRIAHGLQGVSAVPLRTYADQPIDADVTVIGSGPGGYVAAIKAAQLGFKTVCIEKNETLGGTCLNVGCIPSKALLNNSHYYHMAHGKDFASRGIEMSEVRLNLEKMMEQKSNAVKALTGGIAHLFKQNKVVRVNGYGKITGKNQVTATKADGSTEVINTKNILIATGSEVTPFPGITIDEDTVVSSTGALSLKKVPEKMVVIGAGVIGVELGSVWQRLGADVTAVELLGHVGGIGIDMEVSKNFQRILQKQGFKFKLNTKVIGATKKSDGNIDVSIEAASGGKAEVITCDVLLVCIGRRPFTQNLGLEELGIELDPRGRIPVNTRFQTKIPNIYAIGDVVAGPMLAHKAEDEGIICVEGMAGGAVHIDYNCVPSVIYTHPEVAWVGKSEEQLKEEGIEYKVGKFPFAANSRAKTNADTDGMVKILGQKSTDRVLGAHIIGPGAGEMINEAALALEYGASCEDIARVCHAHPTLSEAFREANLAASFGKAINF
# How it was run: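 Recombinant T. cruzi LipDH (E. coli, purified) or pig heart LipDH, 0.1–2.5 µg/mL. Buffer was 50 mM potassium phosphate, 1 mM EDTA, pH 7.0, with 100 µM NADH and naphthoquinone at 10 µM–1.2 mM; all assays carried equal DMSO. Run at 31 °C, started with enzyme, NADH decrease followed at 340 nm. Km and Vmax from Lineweaver–Burk plots. At least duplicate.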
# [5] = molecular target: T1, Dihydrolipoyl dehydrogenase, mitochondrial (Sus scrofa); experiment: Ratio of cytochrome c reduction and NADH oxidation by pig heart LipDH (lipoamide dehydrogenase) at 50 uM concentration, in cytochrome c assay
# How it was run: (§1)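 T. cruzi or pig heart LipDH in 50 mM potassium phosphate pH 7.0 with 100 µM NADH, 50 µM cytochrome c and 50 µM naphthoquinone at 31 °C. Cytochrome c reduction read at 550 nm; NADH oxidation measured at 340 nm in the same conditions without cytochrome c. One-electron reduction % = cytochrome c rate ÷ (2 × NADH rate). At least duplicate.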
# [6] = test system: Trypanosoma cruzi; experiment: Ratio of cytochrome c reduction and NADH oxidation by TcLipDH (Trypanosoma cruzi lipoamide dehydrogenase) at 50 uM concentration, in cytochrome c assay; how it was run: as §1
SMILES,ED50 [2] [µM],k cat/Km [3],also measured
CC1=C(NCCCNCCC/N=C2/C(=O)c3ccccc3C(O)=C2C)C(=O)c2ccccc2C1=O,,,x fold [1]: 4
CC1=C(NCCCN2CCN(CCCN)CC2)C(=O)c2c(O)cccc2C1=O,,,x fold [1]: 6.4
CC1=C(CCCCCNC(=O)OC(C)(C)C)C(=O)c2c(O)cccc2C1=O,33.8,,
CN1CCN(CCCNC(=O)CCC2=C(CCC(=O)NCCCN3CCN(C)CC3)C(=O)c3c(O)cccc3C2=O)CC1,> 50,,
CC1=C(CCCC(=O)NCCCNCCCNC(=O)CCCC2=C(C)C(=O)c3cccc(O)c3C2=O)C(=O)c2c(O)cccc2C1=O,46.7,6.5 10e4 M-1 s-1,
CC1=C(CCCCC(=O)O)C(=O)c2c(O)cccc2C1=O,56,,
CC1=C(CCCC(=O)NCCCCNCCCNC(=O)CCCC2=C(C)C(=O)c3ccccc3C2=O)C(=O)c2ccccc2C1=O,> 48,2.3 10e4 M-1 s-1,
CC1=C(CCC(=O)NCCCN2CCN(C)CC2)C(=O)c2c(O)cccc2C1=O,,,k cat/Km [4]: 6.1 10e4 M-1 s-1; Reduction [5]: 0.6%; Reduction [6]: 1.9%
CN1CCN(CCCNC(=O)CCCC2=C(CCCC(=O)NCCCN3CCN(C)CC3)C(=O)c3c(O)cccc3C2=O)CC1,> 59,,x fold [1]: 45
CC1=C(CCCCC(=O)NCCCCNCCCNC(=O)CCCCC2=C(C)C(=O)c3cccc(O)c3C2=O)C(=O)c2c(O)cccc2C1=O,7.8,13 10e4 M-1 s-1,
CC1=C(CCCCNC(=O)OC(C)(C)C)C(=O)c2ccccc2C1=O,16.5,,
O=C(O)CCC1=C(CCC(=O)O)C(=O)c2c(O)cccc2C1=O,> 93,,
CC1=C(CCCCC(=O)NCCCNCCCNC(=O)CCCCC2=C(C)C(=O)c3ccccc3C2=O)C(=O)c2ccccc2C1=O,> 45,0.8 10e4 M-1 s-1,
CC1=C(NCCCNCCCN)C(=O)c2c(O)cccc2C1=O,> 30,,x fold [1]: 2
CC1=C(CCCC(=O)NCCCN2CCN(CCCNC(=O)CCCC3=C(C)C(=O)c4ccccc4C3=O)CC2)C(=O)c2ccccc2C1=O,14.7,4.2 10e4 M-1 s-1,
CC1=C(CCCC(=O)N2CCN(C)CC2)C(=O)c2ccccc2C1=O,32,,
CC1=C(CCC(=O)NCCCNCCCNC(=O)CCC2=C(C)C(=O)c3ccccc3C2=O)C(=O)c2ccccc2C1=O,> 51,2.3 10e4 M-1 s-1,
CC1=C(CCCC(=O)NCCCN2CCN(CCCNC(=O)CCCC3=C(C)C(=O)c4cccc(O)c4C3=O)CC2)C(=O)c2c(O)cccc2C1=O,38.5,3.5 10e4 M-1 s-1,
CC1=C(CCCC(=O)O)C(=O)c2c(O)cccc2C1=O,> 109,,

SMILES,ED50 [2] [µM],k cat/Km [3],also measured
CN1CCN(C(=O)CCC2=C(CCC(=O)N3CCN(C)CC3)C(=O)c3c(O)cccc3C2=O)CC1,> 62,,
CC1=C(CCC(=O)NCCCCNCCCNC(=O)CCC2=C(C)C(=O)c3ccccc3C2=O)C(=O)c2ccccc2C1=O,> 50,5.1 10e4 M-1 s-1,
CC1=C(CCC(=O)NCCCCNCCCNC(=O)CCC2=C(C)C(=O)c3cccc(O)c3C2=O)C(=O)c2c(O)cccc2C1=O,> 48,7.7 10e4 M-1 s-1,
CN(C)CCCN1CCN(CC2=C(N3CCN(CCCN(C)C)CC3)C(=O)c3ccccc3C2=O)CC1,,,x fold [1]: 3.9
CC1=C(CCCCNC(=O)OC(C)(C)C)C(=O)c2c(O)cccc2C1=O,14.2,,
CC1=C(CCCC(=O)N2CCN(C)CC2)C(=O)c2c(O)cccc2C1=O,82,,x fold [1]: 14
CC1=C(CCCCCC(=O)NCCCN2CCN(CCCNC(=O)CCCCCC3=C(C)C(=O)c4cccc(O)c4C3=O)CC2)C(=O)c2c(O)cccc2C1=O,17.4,16.8 10e4 M-1 s-1,
O=C(O)CCCCCC1=C(CCCCCC(=O)O)C(=O)c2ccccc2C1=O,> 74,,
CC1=C(O)c2ccccc2C(=O)/C1=N\CCCN1CCN(C)CC1,,,x fold [1]: 2
CC1=C(CCCC(=O)NCCCN2CCN(C)CC2)C(=O)c2ccccc2C1=O,> 76,,x fold [1]: 11
CC1=C(CCCCC(=O)NCCCCNCCCNC(=O)CCCCC2=C(C)C(=O)c3ccccc3C2=O)C(=O)c2ccccc2C1=O,11.9,5.8 10e4 M-1 s-1,
O=C(O)CCCC1=C(CCCC(=O)O)C(=O)c2c(O)cccc2C1=O,> 87,,
CC1=C(CCCCC(=O)NCCCN2CCN(CCCNC(=O)CCCCC3=C(C)C(=O)c4cccc(O)c4C3=O)CC2)C(=O)c2c(O)cccc2C1=O,29.6,,
CC1=C(CCCCC(=O)O)C(=O)c2ccccc2C1=O,39,,
O=C(O)CCCCC1=C(CCCCC(=O)O)C(=O)c2c(O)cccc2C1=O,> 80,,
CC1=C(CCCCCC(=O)NCCCNCCCNC(=O)CCCCCC2=C(C)C(=O)c3ccccc3C2=O)C(=O)c2ccccc2C1=O,22.8,2.3 10e4 M-1 s-1,
CC1=C(CCCCCNC(=O)OC(C)(C)C)C(=O)c2ccccc2C1=O,12.5,,
CC1=C(CCC(=O)N2CCN(C)CC2)C(=O)c2ccccc2C1=O,87,,x fold [1]: 19
CC1=C(CCCCCC(=O)NCCCCNCCCNC(=O)CCCCCC2=C(C)C(=O)c3cccc(O)c3C2=O)C(=O)c2c(O)cccc2C1=O,34.8,13.3 10e4 M-1 s-1,

SMILES,ED50 [2] [µM],k cat/Km [3],also measured
CC1=C(CCCCCC(=O)O)C(=O)c2c(O)cccc2C1=O,28,,
CC1=C(CCC(=O)NCCCN2CCN(CCCNC(=O)CCC3=C(C)C(=O)c4cccc(O)c4C3=O)CC2)C(=O)c2c(O)cccc2C1=O,> 44,5.1 10e4 M-1 s-1,
CC1=C(CCCCCC(=O)NCCCNCCCNC(=O)CCCCCC2=C(C)C(=O)c3cccc(O)c3C2=O)C(=O)c2c(O)cccc2C1=O,10.3,14.5 10e4 M-1 s-1,
CC1=C(CCCC(=O)NCCCCNCCCNC(=O)CCCC2=C(C)C(=O)c3cccc(O)c3C2=O)C(=O)c2c(O)cccc2C1=O,> 46,3.6 10e4 M-1 s-1,
CC1=C(CCNC(=O)OC(C)(C)C)C(=O)c2ccccc2C1=O,8.8,,
CC1=C(CCCCCC(=O)O)C(=O)c2ccccc2C1=O,18,,
CC1=C(CCCCCC(=O)NCCCCNCCCNC(=O)CCCCCC2=C(C)C(=O)c3ccccc3C2=O)C(=O)c2ccccc2C1=O,5.4,4.8 10e4 M-1 s-1,
CC1=C(CCCCCC(=O)NCCCN2CCN(CCCNC(=O)CCCCCC3=C(C)C(=O)c4ccccc4C3=O)CC2)C(=O)c2ccccc2C1=O,14.3,3.3 10e4 M-1 s-1,
CC1=C(CCNC(=O)OC(C)(C)C)C(=O)c2c(O)cccc2C1=O,11.8,,
CC1=C(NCCCNCCCCNCCCN)C(=O)c2c(O)cccc2C1=O,> 30,,
CC1=C(CCCCC(=O)NCCCNCCCNC(=O)CCCCC2=C(C)C(=O)c3cccc(O)c3C2=O)C(=O)c2c(O)cccc2C1=O,11.1,11.4 10e4 M-1 s-1,
CC1=C(CCC(=O)N2CCN(C)CC2)C(=O)c2c(O)cccc2C1=O,> 88,,x fold [1]: 38
CC1=C(CCCCC(=O)NCCCN2CCN(CCCNC(=O)CCCCC3=C(C)C(=O)c4ccccc4C3=O)CC2)C(=O)c2ccccc2C1=O,31.3,8.4 10e4 M-1 s-1,
CC1=C(CCC(=O)NCCCNCCCNC(=O)CCC2=C(C)C(=O)c3cccc(O)c3C2=O)C(=O)c2c(O)cccc2C1=O,> 49,4.5 10e4 M-1 s-1,
CC1=C(NCCCCN)C(=O)c2ccccc2C1=O,> 12.5,,
CN1CCN(CCCNC(=O)CCCCC2=C(CCCCC(=O)NCCCN3CCN(C)CC3)C(=O)c3c(O)cccc3C2=O)CC1,38.2,,
CC1=C(CCCC(=O)NCCCN2CCN(C)CC2)C(=O)c2c(O)cccc2C1=O,66,,x fold [1]: 40
CN1CCN(C(=O)CCCC2=C(CCCC(=O)N3CCN(C)CC3)C(=O)c3c(O)cccc3C2=O)CC1,> 48,,x fold [1]: 220
CC1=C(CCCC(=O)NCCCNCCCNC(=O)CCCC2=C(C)C(=O)c3ccccc3C2=O)C(=O)c2ccccc2C1=O,> 49,1.6 10e4 M-1 s-1,
